Experimental data published in ChEMBL document CHEMBL3091449, “Synthesis and antimicrobial profile of N-substituted imidazolium oximes and their monoquaternary salts against multidrug resistant bacteria” (2013).

Experiments:
Clostridium perfringens [1] = test: Antibacterial activity against Clostridium perfringens FNSST 4999 after 18 to 24 hrs by two-fold broth microdilution assay; format: functional
Outline: (§1)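 CLSI two-fold broth microdilution. Compounds dissolved in DMSO, 10 mg/mL stock, serially diluted to 400–0.09 µg/mL in Mueller Hinton broth. Wells inoculated with 10^6 CFU/mL bacteria and incubated 18–24 h at 37 °C. 0.2 mg/mL INT added for 30 min. MIC taken as the lowest concentration with no visible growth or pink colour. Triplicate.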

Bacillus cereus [2] = test: Antibacterial activity against Bacillus cereus ATCC 11778 after 18 to 24 hrs by two-fold broth microdilution assay; format: functional
Outline: (§2)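 CLSI two-fold broth microdilution was used. Compounds were dissolved in DMSO, brought to 10 mg/mL in medium, then serially diluted in Mueller Hinton broth over 400–0.09 µg/mL. Overnight MHB cultures were diluted to 10^6 CFU/mL, and 10 µL was added per well. Plates were incubated 18–24 h at 37 °C, then 0.2 mg/mL INT was added for 30 min at 37 °C. MIC was the lowest concentration with no visible growth or pink colour, triplicate.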

Staphylococcus aureus [3] = test: Antibacterial activity against Staphylococcus aureus ATCC 25923 after 18 to 24 hrs by two-fold broth microdilution assay; format: functional; outline: as §2
Escherichia coli [4] = test: Ratio of gentamicin MIC to compound MIC for Escherichia coli FNSST 982; format: functional
Staphylococcus aureus [5] = test: Antibacterial activity against Staphylococcus aureus ATCC 25923 assessed as diameter of zone of inhibition at 250 ug/disc after 24 hrs by disc diffusion method; format: functional; conditions: ATCC 25923, 24 h, read-out: DIZ
Outline: (§3)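 Bacteria were grown overnight at 37 °C in TSB to about 10^6 cfu/mL, and 100 µL was spread on Mueller Hinton agar. Sterile 6 mm discs were each loaded with 25 µL of a 10 mg/mL stock in 96% ethanol, giving 250 µg/disc. Ethanol served as the negative control. Plates were incubated 24 h at 37 °C. Inhibition zone diameter was measured including the disc, in triplicate, as mean ± SE.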

Aeromonas hydrophila [6] = test: Antibacterial activity against Aeromonas hydrophila FNSST 014 after 18 to 24 hrs by two-fold broth microdilution assay; format: functional; outline: as §2
Enterococcus faecalis [7] = test: Antibacterial activity against Enterococcus faecalis ATCC 29212 assessed as diameter of zone of inhibition at 250 ug/disc after 24 hrs by disc diffusion method; format: functional; conditions: ATCC 29212, 24 h, read-out: DIZ; outline: as §3
Clostridium perfringens [8] = test: Antibacterial activity against Clostridium perfringens FNSST 4999 assessed as diameter of zone of inhibition at 250 ug/disc after 24 hrs by disc diffusion method; format: functional; conditions: FNSST 4999, 24 h, read-out: DIZ
Outline: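 Disc diffusion per CLSI: 100 µL of 10^6 cfu/mL bacterial suspension spread on Mueller Hinton agar. 6 mm discs loaded with 25 µL of 10 mg/mL compound stock in 96% ethanol (250 µg/disc); ethanol as negative control. Incubated 24 h at 37 °C. Inhibition zone diameter measured in mm including the disc, triplicate, reported as mean ± SE.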

Pseudomonas aeruginosa [9] = test: Antibacterial activity against Pseudomonas aeruginosa FNSST 982 after 18 to 24 hrs by two-fold broth microdilution assay; format: functional; outline: as §2
Escherichia coli [10] = test: Antibacterial activity against Escherichia coli FNSST 982 assessed as diameter of zone of inhibition at 250 ug/disc after 24 hrs by disc diffusion method; format: functional; conditions: FNSST 982, 24 h, read-out: DIZ; outline: as §3
Enterococcus faecalis [11] = test: Antibacterial activity against Enterococcus faecalis ATCC 29212 after 18 to 24 hrs by two-fold broth microdilution assay; format: functional; outline: as §2
Aspergillus fumigatus = test: Antifungal activity against Aspergillus fumigatus FNSST 3833 assessed as diameter of zone of inhibition at 250 ug/disc after 72 hrs by disc diffusion method; format: functional; conditions: FNSST 3833, 72 h, read-out: DIZ
Outline: (§4)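 Fungi were grown overnight at 30 °C in Sabouraud dextrose broth to 10^4 cfu/mL, and 100 µL was spread on Sabouraud dextrose agar. 6 mm discs carried 250 µg (25 µL of a 10 mg/mL stock in 96% ethanol), with ethanol as the negative control. Incubation was at 30 °C for 48 h (yeast) or 72 h (molds). Zone diameter was read including the disc, in triplicate, mean ± SE.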

Escherichia coli [12] = test: Antibacterial activity against Escherichia coli FNSST 982 after 18 to 24 hrs by two-fold broth microdilution assay; format: functional; outline: as §2
Pseudomonas aeruginosa [13] = test: Antibacterial activity against Pseudomonas aeruginosa FNSST 982 assessed as diameter of zone of inhibition at 250 ug/disc after 24 hrs by disc diffusion method; format: functional; conditions: FNSST 982, 24 h, read-out: DIZ; outline: as §3
Bacillus cereus [14] = test: Antibacterial activity against Bacillus cereus ATCC 11778 assessed as diameter of zone of inhibition at 250 ug/disc after 24 hrs by disc diffusion method; format: functional; conditions: ATCC 11778, 24 h, read-out: DIZ; outline: as §3
Klebsiella pneumoniae [15] = test: Antibacterial activity against Klebsiella pneumoniae FNSST 011 after 18 to 24 hrs by two-fold broth microdilution assay; format: functional; outline: as §2
Pseudomonas aeruginosa [16] = test: Ratio of cefotaxime MIC to compound MIC for Pseudomonas aeruginosa FNSST 982; format: functional
Talaromyces funiculosus = test: Antifungal activity against Penicillium funiculosum FNSST 3724 assessed as diameter of zone of inhibition at 250 ug/disc after 72 hrs by disc diffusion method; format: functional; conditions: FNSST 3724, 72 h, read-out: DIZ; outline: as §4
Candida albicans = test: Antifungal activity against Candida albicans ATCC 10231 assessed as diameter of zone of inhibition at 250 ug/disc after 48 hrs by disc diffusion method; format: functional; conditions: ATCC 10231, 48 h, read-out: DIZ; outline: as §4
Klebsiella pneumoniae [17] = test: Antibacterial activity against Klebsiella pneumoniae FNSST 011 assessed as diameter of zone of inhibition at 250 ug/disc after 24 hrs by disc diffusion method; format: functional; conditions: FNSST 011, 24 h, read-out: DIZ; outline: as §3
Pseudomonas aeruginosa [18] = test: Ratio of gentamicin MIC to compound MIC for Pseudomonas aeruginosa FNSST 982; format: functional
Aeromonas hydrophila [19] = test: Antibacterial activity against Aeromonas hydrophila FNSST 014 assessed as diameter of zone of inhibition at 250 ug/disc after 24 hrs by disc diffusion method; format: functional; conditions: FNSST 014, 24 h, read-out: DIZ; outline: as §3
Aeromonas hydrophila [20] = test: Antibacterial activity against Aeromonas hydrophila FNSST 014 assessed as diameter of zone of inhibition at 15 ug/disc after 24 hrs by disc diffusion method; format: functional, organism-based
Outline: (§5)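 Gentamicin 15 µg disc run as positive control in CLSI disc diffusion. Lawn of 100 µL of 10^6 cfu/mL bacteria on Mueller Hinton agar, incubated 24 h at 37 °C. Zone diameter measured in mm including the 6 mm disc, triplicate, mean ± SE.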

Klebsiella pneumoniae [21] = test: Antibacterial activity against TEM-1/SHV-12 expressing Klebsiella pneumoniae isolate 303 after 18 to 24 hrs by two-fold broth microdilution assay; format: functional; outline: as §2
Enterobacter cloacae [22] = test: Antibacterial activity against TEM-1/CTX-M-15 expressing Enterobacter cloacae isolate 62 after 18 to 24 hrs by two-fold broth microdilution assay; format: functional
Pseudomonas aeruginosa [23] = test: Antibacterial activity against Pseudomonas aeruginosa FNSST 982 assessed as diameter of zone of inhibition at 15 ug/disc after 24 hrs by disc diffusion method; format: functional, organism-based; outline: as §5
Escherichia coli [24] = test: Antibacterial activity against TEM-1/SHV-12 expressing Escherichia coli isolate 237 after 18 to 24 hrs by two-fold broth microdilution assay; format: functional; outline: as §1
Staphylococcus aureus [25] = test: Antibacterial activity against Staphylococcus aureus ATCC 25923 assessed as diameter of zone of inhibition at 15 ug/disc after 24 hrs by disc diffusion method; format: functional, organism-based; outline: as §5
Klebsiella pneumoniae [26] = test: Antibacterial activity against Klebsiella pneumoniae FNSST 011 assessed as diameter of zone of inhibition at 15 ug/disc after 24 hrs by disc diffusion method; format: functional, organism-based; outline: as §5
Acinetobacter baumannii = test: Antibacterial activity against SIM-1 expressing Acinetobacter baumannii isolate 170 after 18 to 24 hrs by two-fold broth microdilution assay; format: functional; outline: as §1
Aeromonas caviae [27] = test: Antibacterial activity against […] expressing Aeromonas caviae isolate 258 after 18 to 24 hrs by two-fold broth microdilution assay; format: functional; outline: as §2
Enterobacter cloacae [28] = test: Antibacterial activity against TEM-1/SHV-12 expressing Enterobacter cloacae isolate 306 after 18 to 24 hrs by two-fold broth microdilution assay; format: functional
Bacillus cereus [29] = test: Antibacterial activity against Bacillus cereus ATCC 11778 assessed as diameter of zone of inhibition at 15 ug/disc after 24 hrs by disc diffusion method; format: functional, organism-based; outline: as §5
[30] = tested on: Stenotrophomonas maltophilia; test: Antibacterial activity against […] expressing Stenotrophomonas maltophilia isolate 125 after 18 to 24 hrs by two-fold broth microdilution assay; format: functional; outline: as §2
Escherichia coli [31] = test: Antibacterial activity against […] expressing Escherichia coli isolate 4024 after 18 to 24 hrs by two-fold broth microdilution assay; format: functional; outline: as §1
Kluyvera intermedia = test: Antibacterial activity against TEM-1/SHV-12/[…] expressing Enterobacter intermedius isolate 243 after 18 to 24 hrs by two-fold broth microdilution assay; format: functional; outline: as §2
Clostridium perfringens [32] = test: Antibacterial activity against Clostridium perfringens FNSST 4999 assessed as diameter of zone of inhibition at 15 ug/disc after 24 hrs by disc diffusion method; format: functional, organism-based; outline: as §5
Aeromonas hydrophila [33] = test: Antibacterial activity against TEM-1/SHV-12 expressing Aeromonas hydrophila isolate 268 after 18 to 24 hrs by two-fold broth microdilution assay; format: functional; outline: as §2
Escherichia coli [34] = test: Antibacterial activity against Escherichia coli FNSST 982 assessed as diameter of zone of inhibition at 15 ug/disc after 24 hrs by disc diffusion method; format: functional, organism-based; outline: as §5
Enterobacter cloacae [35] = test: Antibacterial activity against CTX-15 expressing Enterobacter cloacae isolate 51 after 18 to 24 hrs by two-fold broth microdilution assay; format: functional
Enterococcus faecalis [36] = test: Antibacterial activity against Enterococcus faecalis ATCC 29212 assessed as diameter of zone of inhibition at 15 ug/disc after 24 hrs by disc diffusion method; format: functional, organism-based; outline: as §5
Pseudomonas aeruginosa [37] = test: Antibacterial activity against GIM-1 expressing Pseudomonas aeruginosa isolate 197 after 18 to 24 hrs by two-fold broth microdilution assay; format: functional; outline: as §2
Escherichia coli [38] = test: Antibacterial activity against […] expressing Escherichia coli isolate 235 after 18 to 24 hrs by two-fold broth microdilution assay; format: functional; outline: as §1
Aeromonas caviae [39] = test: Antibacterial activity against TEM-1/CTX-M-15 expressing Aeromonas caviae isolate 260 after 18 to 24 hrs by two-fold broth microdilution assay; format: functional; outline: as §2

Cc1ccc(-[n+]2ccn(Cc3ccccc3)c2/C=N/O)cc1.[Br-]
MIC (Clostridium perfringens [1]): 25 µg/mL | MIC (Bacillus cereus [2]): 12.5 µg/mL | MIC (Staphylococcus aureus [3]): 6.25 µg/mL | Ratio (Escherichia coli [4]): 2.5 | zone of inhibition at 250 µg/disc (Staphylococcus aureus [5]): 18.4 mm | MIC (Aeromonas hydrophila [6]): 12.5 µg/mL | zone of inhibition at 250 µg/disc (Enterococcus faecalis [7]): 14.5 mm | zone of inhibition at 250 µg/disc (Clostridium perfringens [8]): 20.7 mm | MIC (Pseudomonas aeruginosa [9]): 0.14 µg/mL | zone of inhibition at 250 µg/disc (Escherichia coli [10]): 17.7 mm | MIC (Enterococcus faecalis [11]): 25 µg/mL | zone of inhibition at 250 µg/disc (Aspergillus fumigatus): 20.3 mm | MIC (Escherichia coli [12]): 3.12 µg/mL | zone of inhibition at 250 µg/disc (Pseudomonas aeruginosa [13]): 20.6 mm | zone of inhibition at 250 µg/disc (Bacillus cereus [14]): 12.2 mm | MIC (Klebsiella pneumoniae [15]): 12.5 µg/mL | Ratio (Pseudomonas aeruginosa [16]): 115 | zone of inhibition at 250 µg/disc (Talaromyces funiculosus): 18.4 mm | zone of inhibition at 250 µg/disc (Candida albicans): 20.8 mm | zone of inhibition at 250 µg/disc (Klebsiella pneumoniae [17]): 16.3 mm | Ratio (Pseudomonas aeruginosa [18]): 450 | zone of inhibition at 250 µg/disc (Aeromonas hydrophila [19]): 16.6 mm

GENTAMICIN
MIC (Clostridium perfringens [1]): 0.5 µg/mL | inhibition zone (IZ) (Aeromonas hydrophila [20]): 12.6 mm | MIC (Bacillus cereus [2]): 4 µg/mL | MIC (Klebsiella pneumoniae [21]): 32 µg/mL | MIC (Staphylococcus aureus [3]): 1 µg/mL | MIC (Enterobacter cloacae [22]): 4 µg/mL | inhibition zone (IZ) (Pseudomonas aeruginosa [23]): 9.2 mm | MIC (Escherichia coli [24]): 8 µg/mL | inhibition zone (IZ) (Staphylococcus aureus [25]): 23.9 mm | MIC (Aeromonas hydrophila [6]): 8 µg/mL | inhibition zone (IZ) (Klebsiella pneumoniae [26]): 18.2 mm | MIC (Pseudomonas aeruginosa [9]): 64 µg/mL | MIC (Acinetobacter baumannii): 16 µg/mL | MIC (Enterococcus faecalis [11]): 4 µg/mL | MIC (Aeromonas caviae [27]): 12.8 µg/mL | MIC (Enterobacter cloacae [28]): 256 µg/mL | MIC (Escherichia coli [12]): 32 µg/mL | MIC (Klebsiella pneumoniae [15]): 8 µg/mL | inhibition zone (IZ) (Bacillus cereus [29]): 18.2 mm | MIC [30]: 2 µg/mL | MIC (Escherichia coli [31]): 64 µg/mL | MIC (Kluyvera intermedia): 2 µg/mL | inhibition zone (IZ) (Clostridium perfringens [32]): 21.7 mm | MIC (Aeromonas hydrophila [33]): 4 µg/mL | inhibition zone (IZ) (Escherichia coli [34]): 11.5 mm | MIC (Enterobacter cloacae [35]): 128 µg/mL | inhibition zone (IZ) (Enterococcus faecalis [36]): 14.6 mm | MIC (Pseudomonas aeruginosa [37]): > 8 µg/mL | MIC (Escherichia coli [38]): 16 µg/mL | MIC (Aeromonas caviae [39]): 32 µg/mL
